Results published in ChEMBL document CHEMBL1143606, “3-Aminopyrazole inhibitors of CDK2/cyclin A as antitumor agents. 2. Lead optimization” (J Med Chem, 2005).
Converted amounts (≈) assume the structure as drawn. “And” between values parts separate entries of the source, which are not always exact repeats. Equal values may be shown once.

Key:
[1] = rat, plasma
physchem [2] = conditions: aqueous buffer, pH 7
A2780 [3] = test: Inhibitory concentration towards human ovarian carcinoma cell line A2780; assay type: functional, cell-based
[4] = molecular target: Cyclin-dependent kinase 2/cyclin A (Homo sapiens, UniProt P24941); test: Inhibition of cyclin dependent kinase 2-cyclin A; assay type: protein-complex assay
HT-29 [5] = test: Percent of BrdU incorporation in HT-29 cells at 1 uM concentration of compound; assay type: functional
HT-29 [6] = test: Percent of BrdU incorporation in HT-29 cells at 3 uM concentration of compound; assay type: functional
[7] = Inhibition of glycogen synthase kinase-3 beta (n=13)
Procedure, shortened: (§1)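 IC50 from at least two independent experiments; value is the mean of IC50s obtained by nonlinear least-squares regression fitting. Coefficient of variation of the mean 10% to 24%. GSK-3β belonged to a panel of 30 serine-threonine and tyrosine kinases.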

[8] = molecular target: T1, Cyclin-dependent kinase 1/cyclin B (Homo sapiens, UniProt P06493); test: Inhibition of cyclin dependent kinase 1-cyclin B (n=6); assay type: protein-complex assay
Procedure, shortened: as §1

[9] = molecular target: T2, Cyclin-dependent kinase 2/cyclin E (Homo sapiens, UniProt P24941); test: Inhibition of cyclin dependent kinase 2-cyclin E (n=6); assay type: protein-complex assay
Procedure, shortened: as §1

[10] = molecular target: T3, Cyclin-dependent kinase 4/cyclin D1 (Homo sapiens, UniProt P11802); test: Inhibition of cyclin-dependent kinase 4-cyclin D1 (n=4); assay type: protein-complex assay
T3 sequence (P11802 whole entry): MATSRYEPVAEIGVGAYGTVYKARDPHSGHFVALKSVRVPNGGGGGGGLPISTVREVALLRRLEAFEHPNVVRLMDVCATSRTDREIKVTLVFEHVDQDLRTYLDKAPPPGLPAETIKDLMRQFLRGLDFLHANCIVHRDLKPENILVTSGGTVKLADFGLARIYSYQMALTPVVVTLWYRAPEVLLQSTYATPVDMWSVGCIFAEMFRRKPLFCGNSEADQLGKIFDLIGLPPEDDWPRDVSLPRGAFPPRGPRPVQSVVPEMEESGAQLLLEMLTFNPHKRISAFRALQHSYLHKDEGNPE
T3 sequence (P24385 whole entry, further chain): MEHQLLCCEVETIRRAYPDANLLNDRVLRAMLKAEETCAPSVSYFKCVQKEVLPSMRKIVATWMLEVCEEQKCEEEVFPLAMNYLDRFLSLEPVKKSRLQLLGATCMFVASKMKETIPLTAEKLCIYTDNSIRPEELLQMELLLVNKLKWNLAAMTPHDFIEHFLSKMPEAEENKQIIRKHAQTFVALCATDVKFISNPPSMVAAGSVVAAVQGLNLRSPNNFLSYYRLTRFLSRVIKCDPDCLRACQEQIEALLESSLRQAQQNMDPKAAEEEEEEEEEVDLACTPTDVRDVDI
Procedure, shortened: as §1

HT-29 [11] = test: Inhibitory concentration towards human colon cancer HT-29 cell line; assay type: functional, cell-based
HCT-116 = test: Inhibitory concentration towards HCT 116 human colon cancer cell line; assay type: functional, cell-based
A2780 [12] = test: Inhibitory concentration towards Human ovarian carcinoma cell line A2780; assay type: functional, cell-based
A2780 [13] = test: Percent inhibition tumor growth of Human ovarian cancer cell A2780 in mice when administered 7.5 mg/kg twice a day for 20 days; assay type: functional; conditions: Mus musculus, A2780, 480 h
Procedure, shortened: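 A2780 tumor kept by sc passage of 20-30 mg brei in athymic mice. Fragments implanted sc in left flank of nude mice, 10 mice/group. Dosing began at measurable tumors (mean 0.13 g, day 8). Dosed orally in 50% PEG 400/glucosate. Body weight followed. Data from a single experiment.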

HT-29 [14] = test: Percent of BrdU incorporation in Brdu positive HT-29 cells at 1 uM concentration of compound; assay type: functional, Homo sapiens
HT-29 [15] = test: Percent of BrdU incorporation in Brdu positive HT-29 cells at 3 uM concentration of compound; assay type: functional, Homo sapiens
[16] = molecular target: T1, Cyclin-dependent kinase 1/cyclin B; test: Inhibition of cyclin dependent kinase 1-cyclin B (n=4); assay type: protein-complex assay
Procedure, shortened: as §1

[17] = molecular target: T2, Cyclin-dependent kinase 2/cyclin E; test: Inhibition of cyclin dependent kinase 2-cyclin E (n=4); assay type: protein-complex assay
Procedure, shortened: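 Kinase inhibition assay run by a previously reported method. IC50 is the mean of values from nonlinear least-squares regression fits, with at least two independent experiments per compound. Coefficient of variation of the mean was 10% to 24%.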

[18] = Inhibition of glycogen synthase kinase-3 beta (n=6)
Procedure, shortened: as §1

[19] = molecular target: T3, Cyclin-dependent kinase 4/cyclin D1; test: Inhibition of cyclin-dependent kinase 4-cyclin D1 (n=2); assay type: protein-complex assay
Procedure, shortened: as §1

[20] = molecular target: Cyclin-dependent kinase 5/CDK5 activator 1 (Homo sapiens, UniProt Q00535); test: Inhibition of cyclin-dependent kinase 5 p25 alpha (n=4); assay type: protein-complex assay
Cyclin-dependent kinase 5/CDK5 activator 1, sequence (Q00535 whole entry): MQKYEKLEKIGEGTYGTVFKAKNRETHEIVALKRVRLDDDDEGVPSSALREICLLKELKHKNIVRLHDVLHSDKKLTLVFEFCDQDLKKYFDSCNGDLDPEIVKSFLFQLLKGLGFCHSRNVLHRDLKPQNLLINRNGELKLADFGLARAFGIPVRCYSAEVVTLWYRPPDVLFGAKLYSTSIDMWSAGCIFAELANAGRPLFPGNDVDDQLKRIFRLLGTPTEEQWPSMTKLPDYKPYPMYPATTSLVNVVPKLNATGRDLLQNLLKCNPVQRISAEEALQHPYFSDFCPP
Cyclin-dependent kinase 5/CDK5 activator 1, sequence (Q15078 whole entry, further chain): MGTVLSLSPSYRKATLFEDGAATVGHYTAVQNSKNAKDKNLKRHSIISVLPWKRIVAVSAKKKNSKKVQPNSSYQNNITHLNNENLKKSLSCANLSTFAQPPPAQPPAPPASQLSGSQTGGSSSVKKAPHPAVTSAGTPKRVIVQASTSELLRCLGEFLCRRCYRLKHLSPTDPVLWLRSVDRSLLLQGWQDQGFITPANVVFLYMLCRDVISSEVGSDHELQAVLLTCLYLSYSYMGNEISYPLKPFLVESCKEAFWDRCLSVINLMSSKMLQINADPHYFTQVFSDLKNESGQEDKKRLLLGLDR
Procedure, shortened: as §1

[21] = Half-life of compound in plasma of CD-1 mice upon o.s. dose; assay type: ADME, cell-free; conditions: CD-1, mouse, po
Procedure, shortened: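 Mice dosed orally at 10 mg/kg in PEG 400/glucosate vehicle (preliminary PK, with iv and oral legs); plasma terminal half-life determined.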

[22] = mouse, in vivo
[23] = mouse, in vivo; remark: listed apart in the source
[24] = mouse, in vivo, iv
physchem [25] = conditions: aqueous buffer

Row | Structure (SMILES) | Binding [1] | solubility (physchem [2]) [µM] | IC50 (A2780 [3]) [nM] | IC50 [4] [nM] | further results
1 | O=C(Cc1ccc2ccccc2c1)Nc1cc(C2CC2)n[nH]1 | 99% | 22 (≈ 6.41 µg/mL) | – | – | –
2 | C[C@@H](C(=O)Nc1cc(C2CC2)[nH]n1)c1ccc(N2CCNC2=O)cc1 | 74% | 220 (≈ 74.7 µg/mL) | 13200 | 455 | –
3 | COC(C(=O)Nc1cc(C2CC2)[nH]n1)c1ccccc1 (configuration not stated) | – | – | – | 5000 | –
4 | CO[C@H](C(=O)Nc1cc(C2CC2)n[nH]1)c1ccccc1 | – | – | – | 2000 | –
5 | O=C(Nc1cc(C2CC2)n[nH]1)C(=O)c1ccccc1 | – | – | – | 2600 | –
6 | CC(C(=O)Nc1cc(C2CC2)[nH]n1)c1ccc(N2CCCC2)cc1 (configuration not stated) | 96% | 3 (≈ 0.973 µg/mL) | 370 | – | –
7 | C[C@H](C(=O)Nc1cc(C2CC2)[nH]n1)c1ccc(N2Cc3ccccc3C2=O)cc1 | – | 5 (≈ 1.93 µg/mL) | 1020 | 2 | –
8 | C[C@H](C(=O)Nc1cc(C2CC2)[nH]n1)c1ccc(N2CCCC2=O)cc1 | – | – | 800 | 37 | Brdu positive (HT-29 [5]): 25%; Brdu positive (HT-29 [6]): 4%; IC50 [7]: 732 nM; IC50 [8]: 208 nM; IC50 [9]: 55 nM; IC50 [10]: > 10000 nM; IC50 (HT-29 [11]): 639 nM; IC50 (HCT-116): 1350 nM; IC50 (A2780 [12]): 744 nM; inhibition in vivo at 7.5 mg/kg (A2780 [13]): 73%
9 | O=C(Nc1cc(C2CC2)[nH]n1)C(F)c1ccccc1 (configuration not stated) | – | – | – | 99 | –
10 | C[C@H](C(=O)Nc1cc(C2CC2)[nH]n1)c1ccc(N2CCOC2=O)cc1 | 73% and 74% | 232 (≈ 79 µg/mL) | 790 | 20 | Activity (HT-29 [14]): 65%; Activity (HT-29 [15]): 0.7%; IC50 [16]: 243 nM; IC50 [17]: 37 nM; IC50 [18]: 406 nM; IC50 [19]: > 10000 nM; IC50 [20]: 57 nM; IC50 (HT-29 [11]): 751 nM; IC50 (HCT-116): 1130 nM; IC50 (A2780 [12]): 716 nM; half-life [21]: 3.1 h; Clearance [22]: 4.7 mL/min/kg; Vss [23]: 0.573 L/kg; T1/2 [24]: 2.8 min; solubility (physchem [25]): 225 µM (≈ 76.6 µg/mL)
11 | CC(C(=O)Nc1cc(C2CC2)[nH]n1)c1ccc(N2CCCCC2=O)cc1 (configuration not stated) | – | – | > 10000 | 240 | –
12 | CC(C(=O)Nc1cc(C2CC2)[nH]n1)c1ccc(N2CCN(Cc3ccccc3)C2=O)cc1 (configuration not stated) | – | – | – | 1450 | –
13 | C[C@H](C(=O)Nc1cc(C2CC2)[nH]n1)c1ccc(N2CCN(C)C2=O)cc1 | – | – | 1400 | 17 | –
14 | C[C@@H](C(=O)Nc1cc(C2CC2)[nH]n1)c1ccc(N2Cc3ccccc3C2=O)cc1 | – | 51 (≈ 19.7 µg/mL) | – | 170 | –
15 | C[C@@H](C(=O)Nc1cc(C2CC2)[nH]n1)c1ccc(N2CCOC2=O)cc1 | 72% | 220 (≈ 74.9 µg/mL) | – | 2500 | –
16 | CC(C(=O)Nc1cc(C2CC2)[nH]n1)c1ccc(N2CCOC2=O)cc1 (configuration not stated) | 73% | 222 (≈ 75.6 µg/mL) | 1040 | 25 | –
17 | CC(C(=O)Nc1cc(C2CC2)[nH]n1)c1ccc(N2C(=O)CCC2c2ccccc2)cc1 (configuration not stated) | 97% | 50 (≈ 20.7 µg/mL) | 15300 | 200 | –
18 | C[C@@H](C(=O)Nc1cc(C2CC2)[nH]n1)c1ccc(N2CCCC2=O)cc1 | – | – | 12200 | 2500 | –
19 | CC(C(=O)Nc1cc(C2CC2)[nH]n1)c1ccc(N2CCC(C(N)=O)C2=O)cc1 (configuration not stated) | 57% | 120 (≈ 45.8 µg/mL) | 5710 | 20 | –

Row | Structure (SMILES) | Binding [1] | solubility (physchem [2]) [µM] | IC50 (A2780 [3]) [nM] | IC50 [4] [nM] | further results
20 | C[C@H](C(=O)Nc1cc(C2CC2)[nH]n1)c1ccc(N2CCNC2=O)cc1 | 74% | > 225 | 1270 | 2 | –
21 | O=C(Nc1cc(C2CC2)[nH]n1)C(c1ccccc1)c1ccccc1 | – | – | – | > 10000 | –
22 | CC(C(=O)Nc1cc(C2CC2)[nH]n1)c1ccc(N2CCNC2=O)cc1 (configuration not stated) | 74% | 224 (≈ 76 µg/mL) | 2250 | 12 | –
23 | CC(C(=O)Nc1cc(C2CC2)[nH]n1)c1ccc(-n2cc[nH]c2=O)cc1 (configuration not stated) | 74% | 233 (≈ 78.6 µg/mL) | 6980 | 11 | –
24 | N[C@H](C(=O)Nc1cc(C2CC2)[nH]n1)c1ccccc1 | – | – | – | 960 | –
25 | CC(C(=O)Nc1cc(C2CC2)[nH]n1)c1ccc(N2CC(=O)NC2=O)cc1 (configuration not stated) | 67% | 201 (≈ 71 µg/mL) | 4540 | 17 | –
26 | CC(C(=O)Nc1cc(C2CC2)[nH]n1)c1ccccc1 (configuration not stated) | – | – | – | 169 | –
27 | CC(C(=O)Nc1cc(C2CC2)[nH]n1)c1ccc(N2C(=O)CCC2C)cc1 (configuration not stated) | 67% | 222 (≈ 78.2 µg/mL) | 6400 | 150 | –
28 | CC(C(=O)Nc1cc(C2CC2)[nH]n1)c1ccc(N2CCCC2=O)cc1 (configuration not stated) | – | – | 630 | 169 | –
29 | CC(C(=O)Nc1cc(C2CC2)[nH]n1)c1ccc(N2CCN(C)C2=O)cc1 (configuration not stated) | – | – | 1680 | 29 | –
30 | C[C@H](C(=O)Nc1cc(C2CC2)[nH]n1)c1ccc(N2CCCC2)cc1 | 98% | 24 (≈ 7.79 µg/mL) | 220 | – | –
31 | C[C@@H](C(=O)Nc1cc(C2CC2)[nH]n1)c1ccc(N2CCN(C)C2=O)cc1 | – | – | – | 8500 | –
32 | C[C@@H](C(=O)Nc1cc(C2CC2)[nH]n1)c1ccccc1 | – | – | – | 6000 | –
33 | CC(C(=O)Nc1cc(C2CC2)[nH]n1)c1ccc(N2Cc3ccccc3C2=O)cc1 (configuration not stated) | – | 12 (≈ 4.64 µg/mL) | 4750 | 13 | –
34 | C[C@H](C(=O)Nc1cc(C2CC2)[nH]n1)c1ccccc1 | – | – | – | 84 | –
35 | CO[C@@H](C(=O)Nc1cc(C2CC2)n[nH]1)c1ccccc1 | – | – | – | > 10000 | –
36 | CC(C(=O)Nc1cc(C2CC2)[nH]n1)c1ccc(N2CCCS2(=O)=O)cc1 (configuration not stated) | 78% | 135 (≈ 50.6 µg/mL) | 5240 | – | –
37 | CC(C(=O)Nc1cc(C2CC2)[nH]n1)c1ccc(-n2cn[nH]c2=O)cc1 (configuration not stated) | 58% | 109 (≈ 36.9 µg/mL) | 8390 | 73 | –
38 | CC(C(=O)Nc1cc(C2CC2)[nH]n1)c1ccc(N2C(=O)CNC2=O)cc1 (configuration not stated) | – | – | > 10000 | 124 | –
